Active and inactive are the calls of the source. The rule behind the calls is not given here.

In assay [1] the target is BDNF/NT-3 growth factors receptor (Rattus norvegicus) (UniProt Q63604). As to the kind of experiment: Agonist activity at TrkB in E17 rat primary cortical neurons assessed as AKT phosphorylation at Ser 473 at 500 nM after 15 mins by ELISA. Type of assay: functional, cell-based. The settings on record: Cerebral cortex neuron.
Assay [2] shares this target. As to the kind of experiment: Agonist activity at TrkB in E17 rat primary cortical neurons assessed as TrkB phosphorylation at 817 at 500 nM after 15 mins by immunoblotting. Type of assay: functional, cell-based. As to conditions: Cerebral cortex neuron. A digest of the protocol: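 Rat cortical neurons from E17 embryos, 13 DIV, were treated with 500 nM compound for 15 min. Lysates were run on 10% SDS-PAGE and immunoblotted with p-TrkB Y817 antibody at 1:20,000–40,000.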

BDNF/NT-3 growth factors receptor (Rattus norvegicus), sequence (Q63604 whole entry): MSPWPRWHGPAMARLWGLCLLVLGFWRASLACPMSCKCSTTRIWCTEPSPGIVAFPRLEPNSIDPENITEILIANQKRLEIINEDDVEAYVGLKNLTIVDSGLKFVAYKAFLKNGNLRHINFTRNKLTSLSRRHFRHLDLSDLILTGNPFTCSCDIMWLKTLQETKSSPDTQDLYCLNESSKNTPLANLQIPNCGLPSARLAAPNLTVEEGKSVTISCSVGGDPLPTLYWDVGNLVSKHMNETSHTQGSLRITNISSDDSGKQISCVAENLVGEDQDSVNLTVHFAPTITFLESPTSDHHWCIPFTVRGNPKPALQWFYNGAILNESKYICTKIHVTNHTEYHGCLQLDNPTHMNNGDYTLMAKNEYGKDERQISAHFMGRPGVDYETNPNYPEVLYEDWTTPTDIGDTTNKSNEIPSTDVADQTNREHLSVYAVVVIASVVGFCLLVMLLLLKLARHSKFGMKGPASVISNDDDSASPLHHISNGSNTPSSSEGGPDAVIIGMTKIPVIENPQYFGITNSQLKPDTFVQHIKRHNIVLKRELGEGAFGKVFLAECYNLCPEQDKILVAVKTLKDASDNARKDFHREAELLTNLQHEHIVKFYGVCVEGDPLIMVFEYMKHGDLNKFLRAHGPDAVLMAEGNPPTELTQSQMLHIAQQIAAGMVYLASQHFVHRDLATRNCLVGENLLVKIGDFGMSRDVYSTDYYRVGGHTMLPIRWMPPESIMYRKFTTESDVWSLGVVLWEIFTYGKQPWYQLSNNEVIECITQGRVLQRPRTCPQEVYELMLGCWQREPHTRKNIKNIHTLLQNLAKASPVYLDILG

For `O=c1cc(-c2ccc(O)c(O)c2)oc2cc(O)ccc12`, the result in assay [1] was inactive.
In the case of `O=c1c(O)c(-c2ccccc2)oc2cc(O)ccc12`, the result in assay [1] and in assay [2] was Active.
As to `COc1cccc(-c2oc3ccccc3c(=O)c2OC)c1`, the result in assay [1] was inactive.
The same measure, in the same setting: the value for `O=c1c(O)c(-c2cccc(O)c2)oc2cc(O)ccc12` was “inactive”.
Consider `O=c1cc(-c2cc(O)cc(O)c2)oc2ccccc12`, for which the result in assay [1] was inactive.
As to `O=c1c(O)c(-c2ccccc2O)oc2c(O)c(O)ccc12`, the outcome in assay [1] and in assay [2] was Active.
In the case of `COc1c(O)ccc2c(=O)c(-c3ccc(Cl)cc3)coc12`, in assay [1], the outcome was inactive.
In the case of `O=c1cc(-c2ccc(O)cc2)oc2c(O)c(O)ccc12`, in assay [2], the result was Active.
Regarding `O=c1cc(-c2ccccc2)oc2cc(O)ccc12`, the outcome in assay [1] was inactive.
Still for that read-out and setting: the value for `O=c1c(-c2ccccc2)coc2cc(O)ccc12` was “inactive”.
Regarding `O=c1c(O)c(-c2cccc(O)c2)oc2ccccc12`, in assay [1], the result was inactive.
The same measure, in the same setting: the value for `O=c1cc(-c2cccc(O)c2)oc2ccccc12` was “inactive”.
The same measure, in the same setting: the value for `O=c1cc(-c2ccc(O)cc2)oc2ccccc12` was “inactive”.
In the case of `O=c1cc(-c2ccccc2)oc2cccc(O)c12`, the result in assay [1] was inactive.
Regarding `C[S+](C)[O-]`, in assay [1], the result was inactive.
For `O=c1cc(-c2ccc(O)cc2O)oc2ccccc12`, the outcome in assay [1] was inactive.
Regarding `O=c1cc(-c2ccccc2)oc2c(O)c(O)cc(O)c12`, the outcome in assay [1] and in assay [2] was Active.
With `O=c1cc(-c2cccc(O)c2)oc2c1ccc1ccccc12`, the result in assay [1] was inactive.
For `COc1cccc(-c2cc(=O)c3ccc(O)cc3o2)c1`, in assay [1], the result was inactive.
The same measure, in the same setting: the value for `COc1cc(-c2oc3cc(O)ccc3c(=O)c2O)cc(OC)c1OC` was “inactive”; that for `O=c1cc(-c2ccccc2)oc2ccc(O)c(O)c12` was “inactive”.
The same measure, in the same setting: the value for `O=c1cc(-c2cccc(O)c2O)oc2ccccc12` was “inactive”.
In the case of `O=c1cc(-c2ccccc2O)oc2ccccc12`, the outcome in assay [1] was inactive.
The same measure, in the same setting: the value for `O=c1cc(-c2ccc(O)c(O)c2)oc2ccccc12` was “inactive”.
As to `O=c1cc(-c2cccc(O)c2)oc2cc(O)ccc12`, the result in assay [1] and in assay [2] was Active.
For `COc1ccc(-c2c(C)c3ccc(O)cc3oc2=O)cc1`, in assay [1], the result was inactive.
The same measure, in the same setting: the value for `O=c1cc(-c2cccc(O)c2)oc2cc(O)c(O)cc12` was “Active”; that for `COc1ccccc1-c1cc2ccc(O)cc2oc1=O` was “inactive”.
Same read-out and setting: the value for `COc1cccc(-c2cc(=O)c3ccc(OC)cc3o2)c1` was “inactive”; that for `O=c1c(O)c(-c2ccccc2O)oc2ccccc12` was “inactive”.
Consider `O=c1cc(-c2ccccc2)oc2cc(O)c(O)cc12`, for which the outcome in assay [1] was Active.
On to `COc1cccc(-c2cc(=O)c3ccccc3o2)c1OC`, for which the outcome in assay [1] was inactive.
Still for that read-out and setting: the value for `O=c1cc(-c2ccccc2)oc2cc(O)c(O)c(O)c12` was “inactive”.
Turning to `O=c1cc(-c2ccccc2O)oc2c(O)c(O)ccc12`, the outcome in assay [1] and in assay [2] was Active.
For the compound `COc1ccc(-c2cc(=O)c3ccc(O)cc3o2)cc1`, the outcome in assay [1] was inactive. In addition, the outcome in assay [2] was Active.
On to `O=c1cc(-c2ccccc2)oc2cc(O)cc(O)c12`, for which the result in assay [1] was inactive.
Same read-out and setting: the value for `O=c1c(O)c(-c2ccccc2)oc2ccccc12` was “inactive”; that for `O=c1cc(-c2ccccc2)oc2ccccc12` was “inactive”; that for `O=c1cc(-c2ccccc2)oc2ccc(O)cc12` was “inactive”.
